This note sets out measurements from ChEMBL document CHEMBL4043093, “2-Oxo-3, 4-dihydropyrimido[4, 5-d]pyrimidinyl derivatives as new irreversible pan fibroblast growth factor receptor (FGFR) inhibitors” (Eur J Med Chem, 2017).

Molecules are shown by their SMILES.

The target in experiment [1] is AP2-associated protein kinase 1 (Homo sapiens) (UniProt Q2M2I8). Nature of the experiment: Inhibition of human wild-type AAK1 (G25 to L333 residues) expressed in Escherichia coli BL21 assessed as residual activity at 1000 nM after 30 mins by Kinomescan method relative to control. Put shortly: (§1)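 Single-point screen at a fixed 1 µM, run within a 456-kinase DiscoveRx KINOMEscan panel. Each kinase's read-out is Percent Control, i.e. signal relative to a control without compound. Hits were scored by a Percent Control < 35 cut-off, and an S(35) selectivity score was calculated across the non-mutant kinases.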
AP2-associated protein kinase 1 (Homo sapiens), sequence (Q2M2I8 whole entry, looked up, the tested form may be a part): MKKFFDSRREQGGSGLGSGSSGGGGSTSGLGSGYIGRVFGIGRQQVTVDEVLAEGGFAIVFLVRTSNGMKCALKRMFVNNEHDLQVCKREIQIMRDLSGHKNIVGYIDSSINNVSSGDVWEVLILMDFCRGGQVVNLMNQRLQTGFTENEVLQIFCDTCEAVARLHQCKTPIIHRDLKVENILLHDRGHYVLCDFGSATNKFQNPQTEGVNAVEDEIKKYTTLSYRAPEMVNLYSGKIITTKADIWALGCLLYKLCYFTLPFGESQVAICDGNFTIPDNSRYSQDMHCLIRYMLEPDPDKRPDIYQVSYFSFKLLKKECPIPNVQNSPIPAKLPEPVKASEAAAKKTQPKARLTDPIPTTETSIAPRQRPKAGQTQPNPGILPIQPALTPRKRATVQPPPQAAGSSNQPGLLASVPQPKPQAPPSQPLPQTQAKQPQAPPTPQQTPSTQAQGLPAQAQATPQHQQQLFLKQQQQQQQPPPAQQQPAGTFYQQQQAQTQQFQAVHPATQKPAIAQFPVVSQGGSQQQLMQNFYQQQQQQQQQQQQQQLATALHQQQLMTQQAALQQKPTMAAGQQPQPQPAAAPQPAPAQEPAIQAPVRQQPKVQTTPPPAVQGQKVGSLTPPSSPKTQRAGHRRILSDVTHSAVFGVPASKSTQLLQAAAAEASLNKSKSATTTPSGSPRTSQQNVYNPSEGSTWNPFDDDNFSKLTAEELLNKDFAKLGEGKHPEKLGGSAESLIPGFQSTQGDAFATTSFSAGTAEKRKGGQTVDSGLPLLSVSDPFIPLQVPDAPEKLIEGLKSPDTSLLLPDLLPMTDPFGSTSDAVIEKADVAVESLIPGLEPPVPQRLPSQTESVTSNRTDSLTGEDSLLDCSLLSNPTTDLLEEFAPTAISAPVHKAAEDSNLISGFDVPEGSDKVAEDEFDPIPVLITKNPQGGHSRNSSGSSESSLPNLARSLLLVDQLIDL

The target in experiment [2] is 5'-AMP-activated protein kinase catalytic subunit alpha-2 (Homo sapiens) (UniProt P54646). Description: Inhibition of wild-type human partial length AMPK alpha2 (M1 to E306 residues) expressed in Escherichia coli BL21 assessed as residual activity at 1000 nM after 30 mins by Kinomescan method relative to control.
Experiment [3] deals with Casein kinase I isoform gamma-3 (Homo sapiens) (UniProt Q9Y6M4). Nature of the experiment: Inhibition of wild-type human full length CSNK1G3 (M1 to K447 residues) expressed in Escherichia coli BL21 assessed as residual activity at 1000 nM after 30 mins by Kinomescan method relative to control. In short, it runs like this:
as §1

Experiment [4] deals with Death-associated protein kinase 1 (Homo sapiens) (UniProt P53355). Description: Inhibition of wild-type human partial length DAPK1 (M1 to F296 residues) expressed in Escherichia coli BL21 assessed as residual activity at 1000 nM after 30 mins by Kinomescan method relative to control.
The target in experiment [5] is Serine/threonine-protein kinase DCLK1 (Homo sapiens) (UniProt O15075). Description: Inhibition of wild-type human partial length DCAMKL1 (L270 to A662 residues) expressed in HEK293 cells assessed as residual activity at 1000 nM after 30 mins by Kinomescan method relative to control. The class given is cell-based.
Experiment [6] has as its target Discoidin domain-containing receptor 2 (Homo sapiens) (UniProt Q16832). Nature of the experiment: Inhibition of wild-type human partial length DDR2 (V555 to E855 residues) expressed in HEK293 cells assessed as residual activity at 1000 nM after 30 mins by Kinomescan method relative to control. The class given is cell-based.
Experiment [7] addresses Dual specificity tyrosine-phosphorylation-regulated kinase 2 (Homo sapiens) (UniProt Q92630). Nature of the experiment: Inhibition of wild-type human full length DYRK2 (M1 to S528 residues) expressed in HEK293 cells assessed as residual activity at 1000 nM after 30 mins by Kinomescan method relative to control. The class given is cell-based. In short, it runs like this: (§2)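 Single-concentration screen at 1 µM across a 456-kinase KINOMEscan panel. The read-out is Percent Control for each kinase.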

For experiment [8], the target named is Receptor-type tyrosine-protein kinase FLT3 (Homo sapiens) (UniProt P36888). Nature of the experiment: Inhibition of wild-type human partial length autoinhibited FLT3 (H564 to Y969 residues) expressed in HEK293 cells assessed as residual activity at 1000 nM after 30 mins by Kinomescan method relative to control. The class given is cell-based.
For experiment [9], the target named is Interleukin-1 receptor-associated kinase 4 (Homo sapiens) (UniProt Q9NWZ3). Nature of the experiment: Inhibition of wild-type human partial length IRAK4 (M1 to S460 residues) expressed in HEK293 cells assessed as residual activity at 1000 nM after 30 mins by Kinomescan method relative to control. The class given is cell-based.
Experiment [10] deals with MAP kinase-interacting serine/threonine-protein kinase 1 (Homo sapiens) (UniProt Q9BUB5). Description: Inhibition of wild-type human full length MKNK1 (M1 to L424 residues) expressed in HEK293 cells assessed as residual activity at 1000 nM after 30 mins by Kinomescan method relative to control. The class given is cell-based. In short, it runs like this: as §2
MAP kinase-interacting serine/threonine-protein kinase 1 (Homo sapiens), sequence (Q9BUB5 whole entry, looked up, the tested form may be a part): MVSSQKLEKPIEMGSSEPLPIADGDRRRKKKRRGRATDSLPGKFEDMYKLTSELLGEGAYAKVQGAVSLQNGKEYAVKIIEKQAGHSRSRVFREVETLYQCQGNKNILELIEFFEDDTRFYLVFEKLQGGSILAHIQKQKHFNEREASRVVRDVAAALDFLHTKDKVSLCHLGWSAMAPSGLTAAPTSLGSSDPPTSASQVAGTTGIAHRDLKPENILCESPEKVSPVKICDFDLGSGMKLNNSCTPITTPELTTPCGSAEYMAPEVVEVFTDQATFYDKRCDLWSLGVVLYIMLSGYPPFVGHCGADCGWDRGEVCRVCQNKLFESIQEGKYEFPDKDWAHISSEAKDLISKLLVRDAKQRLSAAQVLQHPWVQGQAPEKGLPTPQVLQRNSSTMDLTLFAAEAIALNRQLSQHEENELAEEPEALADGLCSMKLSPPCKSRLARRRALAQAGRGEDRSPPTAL
The target of experiment [11] is Serine/threonine-protein kinase MRCK beta (Homo sapiens) (UniProt Q9Y5S2). Nature of the experiment: Inhibition of wild-type human partial length MRCKB (L56 to S417 residues) expressed in Escherichia coli BL21 assessed as residual activity at 1000 nM after 30 mins by Kinomescan method relative to control.
The subject of experiment [12] is Phosphatidylinositol 4,5-bisphosphate 3-kinase catalytic subunit alpha isoform (Homo sapiens), P42336 [H1047Y]. Description: Inhibition of human partial length PIK3CA H1047Y mutant (R108 to N1068 residues) expressed in HEK293 cells assessed as residual activity at 1000 nM after 30 mins by Kinomescan method relative to control. The class given is cell-based. Put shortly:
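KINOMEscan binding panel of 456 kinases, with the test compound at a single concentration of 1 µM. Read-out is Percent Control.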

Experiment [13] relates to Phosphatidylinositol 4,5-bisphosphate 3-kinase catalytic subunit alpha isoform (Homo sapiens), P42336 [M1043I]. Description: Inhibition of human partial length PIK3CA M1043I mutant (R108 to N1068 residues) expressed in HEK293 cells assessed as residual activity at 1000 nM after 30 mins by Kinomescan method relative to control. The class given is cell-based. In short, it runs like this:
as §1

Experiment [14] addresses Serine/threonine-protein kinase pim-3 (Homo sapiens) (UniProt Q86V86). Description: Inhibition of wild-type human partial length PIM3 (G16 to A317 residues) expressed in Escherichia coli BL21 assessed as residual activity at 1000 nM after 30 mins by Kinomescan method relative to control.
Experiment [15] concerns the target Serine/threonine-protein kinase N2 (Homo sapiens) (UniProt Q16513). Description: Inhibition of wild-type human partial length PKN2 (E634 to C984 residues) expressed in Escherichia coli BL21 assessed as residual activity at 1000 nM after 30 mins by Kinomescan method relative to control.
For experiment [16], the target named is Serine/threonine-protein kinase SBK1 (Homo sapiens) (UniProt Q52WX2). Nature of the experiment: Inhibition of wild-type human partial length SBK1 (P23 to P348 residues) expressed in HEK293 cells assessed as residual activity at 1000 nM after 30 mins by Kinomescan method relative to control. The class given is cell-based.
Experiment [17] addresses Serine/threonine-protein kinase SIK1 (Homo sapiens) (UniProt P57059). Nature of the experiment: Inhibition of wild-type human partial length SIK (M1 to Y304 residues) expressed in Escherichia coli BL21 assessed as residual activity at 1000 nM after 30 mins by Kinomescan method relative to control.
The target of experiment [18] is Tyrosine-protein kinase Srms (Homo sapiens) (UniProt Q9H3Y6). Nature of the experiment: Inhibition of wild-type human partial length SRMS (L208 to P488 residues) expressed in HEK293 cells assessed as residual activity at 1000 nM after 30 mins by Kinomescan method relative to control. The class given is cell-based.
Experiment [19] addresses Serine/threonine-protein kinase TAO1 (Homo sapiens) (UniProt Q7L7X3). Nature of the experiment: Inhibition of wild-type human partial length TAOK1 (M1 to A320 residues) expressed in HEK293 cells assessed as residual activity at 1000 nM after 30 mins by Kinomescan method relative to control. The class given is cell-based.
Experiment [20] addresses Serine/threonine-protein kinase TNNI3K (Homo sapiens) (UniProt Q59H18). Nature of the experiment: Inhibition of wild-type human full length TNNI3K (M1 to S835 residues) expressed in Escherichia coli BL21 assessed as residual activity at 1000 nM after 30 mins by Kinomescan method relative to control.
Experiment [21] addresses Non-receptor tyrosine-protein kinase TYK2 (Homo sapiens) (UniProt P29597). Description: Inhibition of wild-type human partial length TYK2 JH2 pseudokinase domain (G556 to D888 residues) expressed in HEK293 cells assessed as residual activity at 1000 nM after 30 mins by Kinomescan method relative to control. The class given is cell-based.

Dual specificity tyrosine-phosphorylation-regulated kinase 2 (Homo sapiens), sequence (Q92630 whole entry, the tested form may be a part): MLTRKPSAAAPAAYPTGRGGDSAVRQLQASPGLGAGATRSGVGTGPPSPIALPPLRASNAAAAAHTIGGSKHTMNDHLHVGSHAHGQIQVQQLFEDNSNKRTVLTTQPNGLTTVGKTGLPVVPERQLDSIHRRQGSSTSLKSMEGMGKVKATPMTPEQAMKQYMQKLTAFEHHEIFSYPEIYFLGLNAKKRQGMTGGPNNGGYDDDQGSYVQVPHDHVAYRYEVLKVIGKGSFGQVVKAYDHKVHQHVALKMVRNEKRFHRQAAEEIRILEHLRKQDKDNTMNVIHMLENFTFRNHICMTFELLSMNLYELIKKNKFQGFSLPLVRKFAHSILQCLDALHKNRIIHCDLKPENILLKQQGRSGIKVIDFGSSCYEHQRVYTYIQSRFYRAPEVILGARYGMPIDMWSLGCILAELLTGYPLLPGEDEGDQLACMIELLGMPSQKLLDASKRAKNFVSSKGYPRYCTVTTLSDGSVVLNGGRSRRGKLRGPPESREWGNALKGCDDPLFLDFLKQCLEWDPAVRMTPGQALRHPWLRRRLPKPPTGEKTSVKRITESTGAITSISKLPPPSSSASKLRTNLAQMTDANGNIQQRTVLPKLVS
Serine/threonine-protein kinase TNNI3K (Homo sapiens), sequence (Q59H18 whole entry, the tested form may be a part): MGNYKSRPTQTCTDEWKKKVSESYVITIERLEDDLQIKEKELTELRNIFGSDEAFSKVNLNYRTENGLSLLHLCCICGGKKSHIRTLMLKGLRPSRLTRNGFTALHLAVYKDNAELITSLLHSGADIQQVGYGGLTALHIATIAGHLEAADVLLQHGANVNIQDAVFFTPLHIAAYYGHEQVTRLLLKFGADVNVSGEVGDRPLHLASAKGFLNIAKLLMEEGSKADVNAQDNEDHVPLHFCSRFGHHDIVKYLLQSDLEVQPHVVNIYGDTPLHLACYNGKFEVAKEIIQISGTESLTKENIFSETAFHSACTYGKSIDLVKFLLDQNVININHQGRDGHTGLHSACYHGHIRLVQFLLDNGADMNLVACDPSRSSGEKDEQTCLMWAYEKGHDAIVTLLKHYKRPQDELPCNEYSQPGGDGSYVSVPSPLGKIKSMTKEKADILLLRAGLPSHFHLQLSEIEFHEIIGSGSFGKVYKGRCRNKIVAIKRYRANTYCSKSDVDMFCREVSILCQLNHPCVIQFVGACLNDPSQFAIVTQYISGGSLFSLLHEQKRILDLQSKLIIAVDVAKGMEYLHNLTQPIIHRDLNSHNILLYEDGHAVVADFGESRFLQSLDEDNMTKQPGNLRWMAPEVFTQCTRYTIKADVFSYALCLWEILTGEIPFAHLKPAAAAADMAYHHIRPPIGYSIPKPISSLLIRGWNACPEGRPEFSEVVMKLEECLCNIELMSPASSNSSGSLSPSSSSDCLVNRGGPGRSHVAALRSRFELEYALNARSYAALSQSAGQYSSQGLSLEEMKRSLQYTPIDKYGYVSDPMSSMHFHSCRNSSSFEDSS
Non-receptor tyrosine-protein kinase TYK2 (Homo sapiens), sequence (P29597 whole entry, the tested form may be a part): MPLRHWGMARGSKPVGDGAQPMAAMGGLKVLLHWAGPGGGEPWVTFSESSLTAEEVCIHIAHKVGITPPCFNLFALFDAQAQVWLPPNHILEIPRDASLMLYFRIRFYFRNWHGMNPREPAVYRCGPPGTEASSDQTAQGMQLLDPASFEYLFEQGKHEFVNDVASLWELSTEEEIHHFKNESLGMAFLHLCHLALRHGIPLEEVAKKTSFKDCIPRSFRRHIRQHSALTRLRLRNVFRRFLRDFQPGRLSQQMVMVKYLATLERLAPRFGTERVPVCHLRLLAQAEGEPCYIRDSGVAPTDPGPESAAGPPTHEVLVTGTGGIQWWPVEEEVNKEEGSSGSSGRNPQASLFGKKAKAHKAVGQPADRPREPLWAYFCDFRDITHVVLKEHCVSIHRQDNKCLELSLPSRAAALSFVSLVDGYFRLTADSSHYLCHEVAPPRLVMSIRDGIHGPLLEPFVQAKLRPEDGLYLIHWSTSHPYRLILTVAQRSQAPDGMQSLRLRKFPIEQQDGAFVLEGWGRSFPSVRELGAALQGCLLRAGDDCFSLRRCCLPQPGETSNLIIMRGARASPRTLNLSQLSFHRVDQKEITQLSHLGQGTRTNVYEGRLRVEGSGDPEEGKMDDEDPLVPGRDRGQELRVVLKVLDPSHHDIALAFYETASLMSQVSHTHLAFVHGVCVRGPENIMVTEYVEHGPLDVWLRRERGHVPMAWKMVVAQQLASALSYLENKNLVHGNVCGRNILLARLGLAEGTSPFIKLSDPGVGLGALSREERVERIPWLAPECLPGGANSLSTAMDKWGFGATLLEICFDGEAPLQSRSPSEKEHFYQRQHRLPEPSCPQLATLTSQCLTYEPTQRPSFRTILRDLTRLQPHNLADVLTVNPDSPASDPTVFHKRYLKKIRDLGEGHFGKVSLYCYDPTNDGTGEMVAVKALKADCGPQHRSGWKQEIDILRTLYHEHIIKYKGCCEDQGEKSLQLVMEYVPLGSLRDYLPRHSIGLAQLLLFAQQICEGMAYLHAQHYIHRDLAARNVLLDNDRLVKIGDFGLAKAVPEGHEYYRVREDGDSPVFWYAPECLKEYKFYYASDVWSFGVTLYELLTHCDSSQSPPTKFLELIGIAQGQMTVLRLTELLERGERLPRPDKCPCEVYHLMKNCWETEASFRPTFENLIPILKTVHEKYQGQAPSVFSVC
Serine/threonine-protein kinase N2 (Homo sapiens), sequence (Q16513 whole entry, looked up, the tested form may be a part): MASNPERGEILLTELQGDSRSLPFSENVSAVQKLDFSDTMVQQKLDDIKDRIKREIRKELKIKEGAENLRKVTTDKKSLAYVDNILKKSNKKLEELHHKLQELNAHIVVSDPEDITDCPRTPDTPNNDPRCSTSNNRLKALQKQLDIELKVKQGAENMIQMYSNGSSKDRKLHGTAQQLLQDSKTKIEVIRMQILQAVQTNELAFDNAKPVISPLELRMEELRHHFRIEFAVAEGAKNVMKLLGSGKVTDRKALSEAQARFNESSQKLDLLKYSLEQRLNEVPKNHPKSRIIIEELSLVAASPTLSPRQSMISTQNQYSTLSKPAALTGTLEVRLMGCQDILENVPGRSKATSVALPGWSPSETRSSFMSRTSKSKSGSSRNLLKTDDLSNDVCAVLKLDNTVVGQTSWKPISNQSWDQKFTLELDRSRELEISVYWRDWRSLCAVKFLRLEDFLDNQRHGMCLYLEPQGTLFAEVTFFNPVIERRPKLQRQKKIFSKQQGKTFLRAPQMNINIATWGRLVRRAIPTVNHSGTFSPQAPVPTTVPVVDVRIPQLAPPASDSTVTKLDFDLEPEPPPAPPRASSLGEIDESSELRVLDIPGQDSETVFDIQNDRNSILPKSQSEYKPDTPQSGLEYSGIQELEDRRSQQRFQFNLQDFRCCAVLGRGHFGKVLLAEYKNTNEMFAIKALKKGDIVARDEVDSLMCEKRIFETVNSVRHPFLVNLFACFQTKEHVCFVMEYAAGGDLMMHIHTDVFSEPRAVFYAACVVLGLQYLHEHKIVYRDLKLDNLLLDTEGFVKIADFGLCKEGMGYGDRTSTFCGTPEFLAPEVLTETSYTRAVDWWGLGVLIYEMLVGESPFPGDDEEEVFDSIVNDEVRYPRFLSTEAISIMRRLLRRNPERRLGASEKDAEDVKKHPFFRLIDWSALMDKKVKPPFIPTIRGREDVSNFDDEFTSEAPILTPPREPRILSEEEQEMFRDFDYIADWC

With `COc1cc(OC)c(Cl)c(N2Cc3cnc(Nc4ccc(F)cc4)nc3N(C3CCN(C(=O)/C=C/CN(C)C)CC3)C2=O)c1Cl`, the Activity in [1] was 100%; in experiment [2], 89%; in experiment [3], 100%; in experiment [4], 100%; in experiment [5], 95%; in [6], 77%. Further, the Activity in experiment [7] is 100%; in experiment [8] it was 100%; in experiment [9] it was 100%; in experiment [10] it was 88%; in experiment [11], 100%; in [12], 100%. In addition, the Activity in experiment [13] is 95%; in [14] it was 100%; in experiment [15], 91%; in [16] it was 90%; in experiment [17] it was 19%; in experiment [18], 100%. The figures for the Activity in [19], in [20] and in experiment [21] were 13%, 100% and 95%, respectively.
